Experimental findings from BindingDB's records for doi:10.1021/jm00031a021 (Tap Pharmaceuticals, 1994) are described below.

SMILES strings stand for the structures. pKi: −log10 of the molar value. Where a SMILES comes first, the peptide text is derived from it. [ ]: non-standard residue; d: D form. The star is where a group is joined. Propanoyl(3-(4-F-phenyl)) = O=C(CCc1ccc(F)cc1)*; Propanoyl(3-(4-Cl-Ph)) = O=C(CCc1ccc(Cl)cc1)*; dPhe(4-Cl) = N[C@H](Cc1ccc(Cl)cc1)C(=O)O; Desaminotyrosyl = O=C(CCc1ccc(O)cc1)*; d1Nal = N[C@H](Cc1cccc2ccccc12)C(=O)O; d2Nal = N[C@H](Cc1ccc2ccccc2c1)C(=O)O; Lys(iPr) = CC(C)NCCCC[C@H](N)C(=O)O; NMeY = CN[C@@H](Cc1ccc(O)cc1)C(=O)O; d3Pal = N[C@H](Cc1cccnc1)C(=O)O; pGlu = O=C1CC[C@@H](C(=O)O)N1; Nicotinoyl = O=C(c1cccnc1)*; X1 = O=C(Cc1ccc(O)cc1)*

For the experiment, the target named is T1, Gonadotropin-releasing hormone receptor (Rattus norvegicus, UniProt P30969).
T1 sequence (P30969 whole entry): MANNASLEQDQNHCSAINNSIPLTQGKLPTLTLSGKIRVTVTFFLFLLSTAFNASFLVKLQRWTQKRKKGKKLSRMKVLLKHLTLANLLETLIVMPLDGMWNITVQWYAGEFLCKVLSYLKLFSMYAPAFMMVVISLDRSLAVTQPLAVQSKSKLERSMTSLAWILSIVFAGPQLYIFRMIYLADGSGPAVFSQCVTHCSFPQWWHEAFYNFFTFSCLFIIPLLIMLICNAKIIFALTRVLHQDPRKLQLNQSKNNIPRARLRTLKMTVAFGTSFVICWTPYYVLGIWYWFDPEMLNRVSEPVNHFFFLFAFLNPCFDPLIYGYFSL
The experiment can be described thus: Inhibition of the in vitro binding of [125I]-labeled leuprolide to the rat pituitary luteinizing hormone releasing hormone (LHRH) receptor. A digest of the protocol:
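Rat pituitary LHRH receptor binding with 125I-labeled leuprolide as radioligand. pKI is the negative log of the analogue concentration inhibiting 50% of tracer binding. Compounds tested as TFA salts.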
As to `CCNC(=O)[C@H]1CCCN1C(=O)[C@H](CCCN=C(N)N)NC(=O)[C@H](CC(C)C)NC(=O)[C@@H](Cc1c[nH]c2ccccc12)NC(=O)[C@H](Cc1ccc(O)cc1)NC(=O)[C@@H]1CC(O)CN1C(=O)[C@H](Cc1c[nH]c2ccccc12)NC(=O)CCc1ccc(F)cc1` (some centres undefined), the pKi (commonly the negative decadic logarithm of the Ki, by convention in mol/L) was 8.89.

Consider `CCNC(=O)[C@H]1CCCN1C(=O)[C@H](CCCN=C(N)N)NC(=O)[C@H](CC(C)C)NC(=O)[C@@H](Cc1c[nH]c2ccccc12)NC(=O)[C@H](Cc1ccc(O)cc1)NC(=O)[C@@H]1CCCN1C(=O)[C@H](Cc1c[nH]c2ccccc12)NC(=O)CCc1ccc(F)cc1`, for which the pKi was 9.08.

The molecule `CC(=O)N[C@H](Cc1ccc2ccccc2c1)C(=O)N[C@H](Cc1ccc(Cl)cc1)C(=O)N[C@H](Cc1cccnc1)C(=O)N[C@@H](CO)C(=O)N(C)[C@@H](Cc1ccc(O)cc1)C(=O)N[C@H](CCCCNC(=O)c1cccnc1)C(=O)N[C@@H](CC(C)C)C(=O)N[C@@H](CCCCNC(C)C)C(=O)N1CCC[C@H]1C(=O)N[C@H](C)C(N)=O` (Ac-[d2Nal][dPhe(4-Cl)][d3Pal]S[NMeY][dK](Nicotinoyl)L[Lys(iPr)]P[dA]-NH2) had a pKi of 10.49.

Turning to `CCNC(=O)[C@@H]1CCCN1C(=O)[C@H](CCCN=C(N)N)NC(=O)[C@H](CC(C)C)NC(=O)[C@@H](Cc1c[nH]c2ccccc12)NC(=O)[C@H](Cc1ccc(O)cc1)NC(=O)[C@H](CO)NC(=O)[C@H](Cc1c[nH]c2ccccc12)NC(=O)CCc1ccc(O)cc1` (Desaminotyrosyl-WSY[dW]LRP-NHEt), the pKi was 10.07.

The molecule `CCNC(=O)[C@@H]1CCCN1C(=O)[C@H](CCCN=C(N)N)NC(=O)[C@H](CC(C)C)NC(=O)[C@@H](Cc1c[nH]c2ccccc12)NC(=O)[C@H](Cc1ccc(O)cc1)NC(=O)[C@H](CO)NC(=O)[C@H](Cc1c[nH]c2ccccc12)NC(=O)Cc1ccc(O)cc1` (X1-WSY[dW]LRP-NHEt) showed a pKi of 9.09.

The molecule `CCNC(=O)[C@@H]1CCCN1C(=O)[C@H](CCCN=C(N)N)NC(=O)[C@H](CC(C)C)NC(=O)[C@@H](Cc1c[nH]c2ccccc12)NC(=O)[C@H](Cc1ccc(O)cc1)NC(=O)[C@H](CO)NC(=O)[C@H](Cc1c[nH]c2ccccc12)NC(=O)[C@H](Cc1ccccc1)NC(=O)[C@@H]1CCC(=O)N1` ([pGlu]FWSY[dW]LRP-NHEt) gave a pKi of 10.60.

As to `CCNC(=O)[C@@H]1CCCN1C(=O)[C@H](CCCN=C(N)N)NC(=O)[C@H](CC(C)C)NC(=O)[C@@H](Cc1c[nH]c2ccccc12)NC(=O)[C@H](Cc1ccc(O)cc1)NC(=O)[C@H](CO)NC(=O)[C@H](Cc1ccc(O)cc1)NC(=O)CCc1ccc(Cl)cc1` ({Propanoyl(3-(4-Cl-Ph))}-YSY[dW]LRP-NHEt), the pKi is 10.12.

`CCNC(=O)[C@@H]1CCCN1C(=O)[C@H](CCCN=C(N)N)NC(=O)[C@H](CC(C)C)NC(=O)[C@@H](Cc1c[nH]c2ccccc12)NC(=O)[C@H](Cc1ccc(O)cc1)NC(=O)[C@H](CO)NC(=O)[C@@H](Cc1ccc(O)cc1)NC(=O)CCc1ccc(Cl)cc1` ({Propanoyl(3-(4-Cl-Ph))}-[dY]SY[dW]LRP-NHEt) showed a pKi of 10.74.

As to `CC(C)C[C@H](NC(=O)[C@@H](CCCCNC(=O)c1cccnc1)NC(=O)[C@H](Cc1ccc(O)cc1)N(C)C(=O)[C@H](CO)NC(=O)[C@@H](Cc1cccc2ccccc12)NC(=O)CCc1ccc(F)cc1)C(=O)N[C@@H](CCCCNC(C)C)C(=O)N1CCC[C@H]1C(=O)N[C@H](C)C(N)=O` ({Propanoyl(3-(4-F-phenyl))}-[d1Nal]S[NMeY][dK](Nicotinoyl)L[Lys(iPr)]P[dA]-NH2), the pKi is 10.70.
